Experimental data reported in ChEMBL document CHEMBL1138278, “Aromatic amide derivatives of 5,6-dimethoxy-2,3-dihydro-1H-inden(-1-yl)acetic acid as anti-inflammatory agents free of ulcerogenic liability” (Bioorg Med Chem Lett, 2007).

Key:
Rattus norvegicus [1] = assay: Antiarthritic activity against adjuvant-induced arthritis in Wistar rat assessed as inhibition of paw edema at 100 mg/kg, po on day 8; assay type: functional; details: 192 h
Method in brief: (§1)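 Male Wistar rats (160 ± 10 g) dosed orally once daily for 14 days, from the day before injecting 0.1 ml Freund's complete adjuvant into the subplantar surface of the right hind paw. Paw swelling, including the uninjected left paw, and body weight recorded. Means ± SEM, n = 6; p < 0.05 versus control.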

Rattus norvegicus [2] = assay: Antipyretic activity against LPS-induced pyresis in Wistar rat assessed as change in rectal temperature at 100 mg/kg, po after 4 hrs; assay type: functional
Method in brief: (§2)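 Male Wistar rats (170 ± 20 g) dosed orally: test agents at 100 mg/kg, indomethacin and aspirin at 10 mg/kg and 100 mg/kg. Half an hour later, LPS in apyrogenic saline given at 100 µg/kg i.p. Rectal temperature taken by telethermometer probe immediately before LPS and hourly from 1 to 7 h after. Change in temperature reported; means ± SEM, n = 6.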

Rattus norvegicus [3] = assay: Antiarthritic activity against adjuvant-induced arthritis in Wistar rat assessed as inhibition of paw edema at 100 mg/kg, po on day 13; assay type: functional; details: 312 h; method in brief: as §1
Mus musculus [4] = assay: Analgesic activity in Swiss Albino mouse assessed as number of acetic acid-induced writhing at 100 mg/kg, po after 1 hr relative to control; assay type: functional
Method in brief: (§3)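 Mice dosed orally; one hour later injected i.p. with 1% v/v acetic acid at 0.1 ml/10 g. Writhings counted over 15 min, starting five minutes after injection. Means ± SEM, n = 6; p < 0.05 versus control group.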

Rattus norvegicus [5] = assay: Antipyretic activity against LPS-induced pyresis in Wistar rat assessed as change in rectal temperature at 100 mg/kg, po after 1 hr; assay type: functional; method in brief: as §2
Rattus norvegicus [6] = assay: Antiinflammatory activity in Wistar rat assessed as inhibition of carrageenan-induced paw edema at 100 mg/kg, after 2 hrs; assay type: functional
Method in brief: (§4)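 Male Wistar rats (170 ± 20 g) dosed orally: test agents at 100 mg/kg, reference at 10 mg/kg. One hour later, 0.1 ml of 1% carrageenan injected subplantar into the right hind paw.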

Rattus norvegicus [7] = assay: Antiinflammatory activity in Wistar rat assessed as inhibition of carrageenan-induced paw edema at 100 mg/kg, after 3 hrs; assay type: functional; method in brief: as §4
Rattus norvegicus [8] = assay: Antiinflammatory activity in Wistar rat assessed as inhibition of carrageenan-induced paw edema at 100 mg/kg, after 24 hrs; assay type: functional; method in brief: as §4
Rattus norvegicus [9] = assay: Antipyretic activity against LPS-induced pyresis in Wistar rat assessed as change in rectal temperature at 100 mg/kg, po after 6 hrs; assay type: functional; method in brief: as §2
Rattus norvegicus [10] = assay: Antiarthritic activity against adjuvant-induced arthritis in Wistar rat assessed as inhibition of paw edema at 100 mg/kg, po on day 3; assay type: functional; details: 72 h; method in brief: as §1
Rattus norvegicus [11] = assay: Antiinflammatory activity in Wistar rat assessed as inhibition of carrageenan-induced paw edema at 100 mg/kg, after 4 hrs; assay type: functional; method in brief: as §4
Rattus norvegicus [12] = assay: Antiinflammatory activity in Wistar rat assessed as inhibition of carrageenan-induced paw edema at 100 mg/kg, after 1 hr; assay type: functional; method in brief: as §4
Rattus norvegicus [13] = assay: Antipyretic activity against LPS-induced pyresis in Wistar rat assessed as change in rectal temperature at 100 mg/kg, po after 5 hrs; assay type: functional; method in brief: as §2
Rattus norvegicus [14] = assay: Antipyretic activity against LPS-induced pyresis in Wistar rat assessed as change in rectal temperature at 100 mg/kg, po after 2 hrs; assay type: functional; method in brief: as §2
Rattus norvegicus [15] = assay: Antipyretic activity against LPS-induced pyresis in Wistar rat assessed as change in rectal temperature at 100 mg/kg, po after 7 hrs; assay type: functional; method in brief: as §2
Rattus norvegicus [16] = assay: Toxicity in 24 hrs fasted Wistar rat assessed as ulcer index at 100 mg/kg, po after 14 days; assay type: organism-based; set-up: dose 100 mg/kg, route oral; details: in vivo, 336 h
Method in brief: (§5)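 Male Wistar rats (175 ± 25 g) fasted 24 h and dosed orally. Acute arm: test agents at 100 mg/kg, indomethacin at 30 mg/kg; rats killed after 6 h, stomachs opened along the greater curvature and scored for ulcers. Chronic arm: 14-day dosing, stomachs examined post mortem at the end of the arthritis study. Ulcer index means ± SEM, n = 4.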

Mus musculus [17] = assay: Analgesic activity in Swiss Albino mouse assessed as inhibition of acetic acid-induced writhing responses at 100 mg/kg, po after 1 hr; assay type: functional; method in brief: as §3
Rattus norvegicus [18] = assay: Antipyretic activity against LPS-induced pyresis in Wistar rat assessed as change in rectal temperature at 100 mg/kg, po after 3 hrs; assay type: functional; method in brief: as §2
Rattus norvegicus [19] = assay: Antiarthritic activity against adjuvant-induced arthritis in Wistar rat assessed as weight change at 100 mg/kg, po; assay type: functional; method in brief: as §1
Rattus norvegicus [20] = assay: Antiinflammatory activity in Wistar rat assessed as inhibition of carrageenan-induced paw edema at 100 mg/kg, after 6 hrs; assay type: functional; method in brief: as §4
Rattus norvegicus [21] = assay: Antipyretic activity against LPS-induced pyresis in Wistar rat assessed as change in rectal temperature at 10 mg/kg, po after 5 hrs; assay type: functional; method in brief: as §2
Rattus norvegicus [22] = assay: Antipyretic activity against LPS-induced pyresis in Wistar rat assessed as change in rectal temperature at 100 mg/kg, po after 2 hrs
Mus musculus [23] = assay: Analgesic activity in Swiss Albino mouse assessed as inhibition of acetic acid-induced writhing responses at 10 mg/kg, po after 1 hr; assay type: functional; method in brief: as §3
Mus musculus [24] = assay: Analgesic activity in Swiss Albino mouse assessed as number of acetic acid-induced writhing at 100 mg/kg, po after 1 hr relative to control
Rattus norvegicus [25] = assay: Antipyretic activity against LPS-induced pyresis in Wistar rat assessed as change in rectal temperature at 10 mg/kg, po after 3 hrs; assay type: functional; method in brief: as §2
Rattus norvegicus [26] = assay: Antipyretic activity against LPS-induced pyresis in Wistar rat assessed as change in rectal temperature at 10 mg/kg, po after 1 hr; assay type: functional; method in brief: as §2
Rattus norvegicus [27] = assay: Antipyretic activity against LPS-induced pyresis in Wistar rat assessed as change in rectal temperature at 100 mg/kg, po after 6 hrs
Rattus norvegicus [28] = assay: Antipyretic activity against LPS-induced pyresis in Wistar rat assessed as change in rectal temperature at 100 mg/kg, po after 7 hrs
Rattus norvegicus [29] = assay: Antipyretic activity against LPS-induced pyresis in Wistar rat assessed as change in rectal temperature at 10 mg/kg, po after 4 hrs; assay type: functional; method in brief: as §2
Rattus norvegicus [30] = assay: Toxicity in 24 hrs fasted Wistar rat assessed as ulcer index […], po after 14 days; assay type: organism-based; set-up: route oral; details: in vivo, 336 h; method in brief: as §5
Rattus norvegicus [31] = assay: Antiarthritic activity against adjuvant-induced arthritis in Wistar rat assessed as weight change at 10 mg/kg, po; assay type: functional; method in brief: as §1
Rattus norvegicus [32] = assay: Antiarthritic activity against adjuvant-induced arthritis in Wistar rat assessed as inhibition of paw edema at 10 mg/kg, po on day 13; assay type: functional; details: 312 h; method in brief: as §1
Rattus norvegicus [33] = assay: Antiarthritic activity against adjuvant-induced arthritis in Wistar rat assessed as inhibition of paw edema at 10 mg/kg, po on day 3; assay type: functional; details: 72 h; method in brief: as §1
Rattus norvegicus [34] = assay: Antiinflammatory activity in Wistar rat assessed as inhibition of carrageenan-induced paw edema at 10 mg/kg, after 3 hrs; assay type: functional
Method in brief: (§6)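 Male Wistar rats, 170 ± 20 g, dosed orally; 0.1 ml of 1% carrageenan injected into the right hind paw subplantar region 1 h after dosing. Paw volume read by plethysmometer at 0, 1, 2, 3, 4, 6 and 24 h after carrageenan. Percent inhibition of edema is calculated against the control group. n = 6, mean ± SEM.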

Rattus norvegicus [35] = organism: Rattus norvegicus; assay: animal or person; details: Wistar, 2 h, read-out: Inhibition
Rattus norvegicus [36] = assay: Antiinflammatory activity in Wistar rat assessed as inhibition of carrageenan-induced paw edema at 10 mg/kg, after 24 hrs; assay type: functional; method in brief: as §4
Rattus norvegicus [37] = assay: Antiinflammatory activity in Wistar rat assessed as inhibition of carrageenan-induced paw edema at 10 mg/kg, after 4 hrs; assay type: functional; method in brief: as §6
Rattus norvegicus [38] = assay: Antiinflammatory activity in Wistar rat assessed as inhibition of carrageenan-induced paw edema at 10 mg/kg, after 1 hr; assay type: functional; method in brief: as §6
Rattus norvegicus [39] = assay: Antiinflammatory activity in Wistar rat assessed as inhibition of carrageenan-induced paw edema at 10 mg/kg, after 6 hrs; assay type: functional; method in brief: as §4
Rattus norvegicus [40] = assay: Antiarthritic activity against adjuvant-induced arthritis in Wistar rat assessed as inhibition of paw edema at 10 mg/kg, po on day 8; assay type: functional; details: 192 h; method in brief: as §1
Rattus norvegicus [41] = assay: Toxicity in 24 hrs fasted Wistar rat assessed as ulcer index at 30 mg/kg, po after 6 hrs; assay type: organism-based; set-up: dose 30 mg/kg, route oral; details: in vivo; method in brief: as §5

COc1cc2c(cc1OC)C(CC(=O)Nc1cccc(C)c1)CC2 (stereo not given)
inhibition in vivo at 100 mg/kg (Rattus norvegicus [1]): 19.2% | Activity (Rattus norvegicus [2]): 0.22 °C | inhibition in vivo at 100 mg/kg (Rattus norvegicus [3]): 20.7% | Activity (Mus musculus [4]): 15.83 | Activity (Rattus norvegicus [5]): -0.19 °C | inhibition in vivo at 100 mg/kg (Rattus norvegicus [6]): 29% | inhibition in vivo at 100 mg/kg (Rattus norvegicus [7]): 37.7% | inhibition in vivo at 100 mg/kg (Rattus norvegicus [8]): 41.7% | Activity (Rattus norvegicus [9]): 0.71 °C | inhibition in vivo at 100 mg/kg (Rattus norvegicus [10]): 16.5% | inhibition in vivo at 100 mg/kg (Rattus norvegicus [11]): 40.6% | inhibition in vivo at 100 mg/kg (Rattus norvegicus [12]): 37.5% | Activity (Rattus norvegicus [13]): 0.46 °C | Activity (Rattus norvegicus [14]): -1.34 °C | Activity (Rattus norvegicus [15]): 0.82 °C | UI (Rattus norvegicus [16]): 0 | inhibition in vivo at 100 mg/kg (Mus musculus [17]): 54.3% | Activity (Rattus norvegicus [18]): -0.51 °C | Activity (Rattus norvegicus [19]): 4.56 g | inhibition in vivo at 100 mg/kg (Rattus norvegicus [20]): 38%

CC(=O)Oc1ccccc1C(=O)O [ASPIRIN]
Activity (Rattus norvegicus [21]): 0.2 °C | Activity (Rattus norvegicus [22]): -1.45 °C | inhibition in vivo at 10 mg/kg (Mus musculus [23]): 61.5% | Activity (Mus musculus [24]): 13.33 | Activity (Rattus norvegicus [25]): -0.51 °C | Activity (Rattus norvegicus [26]): -0.43 °C | Activity (Rattus norvegicus [27]): 0.25 °C | Activity (Rattus norvegicus [28]): 0.31 °C | Activity (Rattus norvegicus [29]): 0.11 °C

COc1ccc2c(c1)c(CC(=O)O)c(C)n2C(=O)c1ccc(Cl)cc1 [INDOMETHACIN]
Activity (Rattus norvegicus [2]): 0.22 degrees C | Activity (Mus musculus [4]): 16.83 | UI (Rattus norvegicus [30]): 42 | Activity (Rattus norvegicus [31]): 5.68 g | Activity (Rattus norvegicus [5]): -0.39 °C | Activity (Rattus norvegicus [9]): 0.35 °C | inhibition in vivo at 10 mg/kg (Rattus norvegicus [32]): 46.5% | Activity (Rattus norvegicus [13]): 0.3 °C | Activity (Rattus norvegicus [14]): -1.03 °C | inhibition in vivo at 10 mg/kg (Rattus norvegicus [33]): 37.5% | inhibition in vivo at 10 mg/kg (Rattus norvegicus [34]): 65.2% | inhibition in vivo at 10 mg/kg (Rattus norvegicus [35]): 58% | inhibition in vivo at 10 mg/kg (Rattus norvegicus [36]): 13.3% | Activity (Rattus norvegicus [15]): 0.55 °C | inhibition in vivo at 10 mg/kg (Rattus norvegicus [37]): 57.8% | inhibition in vivo at 10 mg/kg (Rattus norvegicus [38]): 50% | inhibition in vivo at 100 mg/kg (Mus musculus [17]): 51.5% | inhibition in vivo at 10 mg/kg (Rattus norvegicus [39]): 48.1% | Activity (Rattus norvegicus [18]): -0.11 °C | inhibition in vivo at 10 mg/kg (Rattus norvegicus [40]): 43.9% | UI (Rattus norvegicus [41]): 31.37
